# Measurements pooled from the literature.
# Protocols differ between the studies behind these lines.
Compound,cell line,effect on,mode,technique,time,setting,IC50 [µM]
O=C(CSc1nc2ccccc2s1)N/N=C/c1ccc(OCC(=O)Nc2cccc([N+](=O)[O-])c2)cc1,HEL 299,cell growth or viability,,MTS,72 h,,> 100
Cc1cnc(CNC(=O)c2c(=O)c3ccc(N4CCCN(C)CC4)nc3n3c2sc2ccccc23)cn1,SNU-449,cell growth or viability,,imaging,72 h,,0.37
Cc1cc(NS(=O)(=O)c2ccc(NC(=O)/C(C#N)=C/c3ccc(N4CCCCC4)cc3)cc2)no1,HSF,cell growth or viability,,MTT,48 h,,> 200
O=C(NO)c1ccc(Cn2cnc3c(Nc4cccc([N+](=O)[O-])c4)ncnc32)cc1,NB-4,cell growth or viability,,MTT,72 h,,0.58
C=CC(=O)N1CCC[C@@H](n2nc(-c3ccc(Oc4ccccc4)cc3)c3c(N)ncnc32)C1,SU-DHL-6,cell growth or viability,,resazurin,72 h,,> 0.5
COc1ccccc1Cn1nc(-c2ccc(CO)o2)c2ccccc21,CC-LP-1,cell growth or viability,,ATP luminescence,,,~46
C(=N\Nc1cc(N/N=C/c2cccc3cccnc23)nc(-c2ccccc2)n1)/c1cccc2cccnc12,BGC-823,cell growth or viability,,MTT,48 h,,16.9
CN1CCC(NC2CCc3[nH]c4c(C(N)=O)ccc(-c5ccccc5Cl)c4c3C2)CC1 (centres unmarked),BGC-823,cell growth or viability,,,96 h,,0.018
OCc1ccc(-c2nn(Cc3ccncc3)c3ccccc23)o1,CC-LP-1,cell growth or viability,,ATP luminescence,,,> 46
Cc1cc(NS(=O)(=O)c2ccc(NC(=O)/C(C#N)=C/c3ccncc3)cc2)no1,HSF,cell growth or viability,,MTT,48 h,,> 200
C#Cc1cccc(Nc2ncnc3cc(OCCOC)c(OCCOC)cc23)c1,BGC-823,cell growth or viability,,MTT,48 h,,> 20
O=C(NO)c1ccc(Cn2cnc3c(Nc4ccc(Br)cc4F)ncnc32)cc1,HEL,cell growth or viability,,MTT,72 h,,2.46
COc1cccc(Cn2nc(-c3ccc(CO)o3)c3ccccc32)c1,CC-LP-1,cell growth or viability,,ATP luminescence,,,> 46
Nc1ccccc1NC(=O)c1ccc(Cn2cnc3c(Nc4ccc(Br)cc4F)ncnc32)cc1,HEL,cell growth or viability,,MTT,72 h,,17
CCC(=CCc1c(O)cc2c(c1O)C(=O)C[C@@H](c1ccc(O)cc1)O2)CC,HeLa,cell growth or viability,,MTT,48 h,,22.8
O=C(CSc1nc2ccccc2s1)N/N=C/c1ccc(OCC(=O)Nc2cccc(Cl)c2)cc1,HEL 299,cell growth or viability,,MTS,72 h,,> 100
NCc1ccc(-c2nn(Cc3ccccn3)c3cccnc23)o1,CC-LP-1,cell growth or viability,,ATP luminescence,,,> 46
O=C(NO)c1ccc(Cn2cnc3c(Nc4ccc(F)c(Cl)c4)ncnc32)cc1,NB-4,cell growth or viability,,MTT,72 h,,2.34
CN1C(=O)C(=O)c2cc3c(c4c2c1cc1ccccc14)OCO3,H69AR,cell growth or viability,,MTT,75 h,,44.6
Cc1cc(NS(=O)(=O)c2ccc(NC(=O)/C(C#N)=C/c3ccc(N4CCOCC4)cc3)cc2)no1,HSF,cell growth or viability,,MTT,48 h,,> 200
NCc1ccc(-c2nn(Cc3ccccc3)c3ccccc23)o1,CC-LP-1,cell growth or viability,,ATP luminescence,,,> 46
COc1ccc(Nc2ncnc3c2ncn3Cc2ccc(C(=O)Nc3ccccc3N)cc2)cc1,HEL,cell growth or viability,,MTT,72 h,,16.8
Cc1cc2c(C(=O)O)cccc2n1-c1nc2c(c(NCc3ccccc3)n1)CCCN2,KMS-11,cell growth or viability,,,72 h,,0.9
CN1CCN(c2ccc(Nc3c4ccccc4nc4ccccc34)cc2)CC1,SNU-449,cell growth or viability,,imaging,72 h,,4.68
COc1cc([C@@H]2c3cc4c(cc3[C@@H](O[C@@H]3O[C@@H]5CO[C@@H](C)O[C@H]5[C@H](O)[C@H]3O)[C@H]3COC(=O)[C@H]23)OCO4)cc(OC)c1O,HEL 299,cell growth or viability,,MTS,72 h,,> 10
Nc1ccccc1NC(=O)c1ccc(Cn2cnc3c(Nc4ccc(Cl)cc4)ncnc32)cc1,HEL,cell growth or viability,,MTT,72 h,,13
O=c1[nH]cc(F)c(=O)[nH]1,BGC-823,cell growth or viability,,MTT,48 h,,15.2
CN(C)c1cccc2c(S(=O)(=O)NCCCCN=C=S)cccc12,HDFa,cell growth or viability,,MTT,24 h,,28.4
OCc1ccc(-c2nn(Cc3ccccc3)c3ccccc23)o1,CC-LP-1,cell growth or viability,,ATP luminescence,,,> 46
Cc1ccc(S(=O)(=O)NC(=O)c2cc3ccccc3n2Cc2ccc(C3CC3)c3ccccc23)cc1,mouse BMDM,IL-1β release,inhibitor,ELISA,,LPS-stimulated,2.61
O=C(NO)c1ccc(Cn2cnc3c(Nc4ccc(Cl)cc4)ncnc32)cc1,NB-4,cell growth or viability,,MTT,72 h,,0.41
C(=N\Nc1cc(N/N=C/c2ccc3ccccc3n2)ncn1)/c1ccc2ccccc2n1,BGC-823,cell growth or viability,,MTT,48 h,,12.3
COc1ccc(Nc2ncnc3c2ncn3Cc2ccc(C(=O)NO)cc2)cc1,NB-4,cell growth or viability,,MTT,72 h,,0.87
CONC(=O)c1cccc2c1cc(C)n2-c1nc2c(c(NCc3ccccc3)n1)CCCN2,KMS-11,cell growth or viability,,,72 h,,2.1
COc1cnccc1Cn1nc(-c2ccc(CO)o2)c2ccccc21,CC-LP-1,cell growth or viability,,ATP luminescence,,,> 46
